Test results from ChEMBL document CHEMBL1131318, “Synthesis and evaluation of compounds that facilitate the gastrointestinal absorption of heparin” (J Med Chem, 1998).

Columns and labels:
[1] = Mean peak APTT value was evaluated on rats by intracolonic instillation of a 25% aqueous propylene glycol solution of heparin (25 mg/kg) and compound (50 mg/kg).; type: functional, Rattus norvegicus
[2] = HPLC capacity factor (k') (artificial membrane chromatography); type: ADME
Method in brief: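 Immobilized artificial membrane (IAM) column; mobile phase 10 mM sodium phosphate pH 6.4 in 25% aqueous propylene glycol, 2 mL/min. Samples at 100 µg/mL in mobile phase, UV detection 220 nm, KI as void marker. k' of each compound divided by mean k' of a reference standard injected before and after each set of five compounds; reported as relative k' (log for comparisons).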

| SMILES | Log relative k' [2] | Mean peak APTT [1] |
| --- | --- | --- |
| Cc1ccccc1C(=O)NCCCCCCCC(=O)O | 0.45 | 25 |
| O=C(O)CCCCCCCNC(=O)c1ccc(I)cc1 | 0.97 | 23 |
| O=C(O)CCCCCCCNC(=O)c1ccc(Br)cc1 | 0.76 | 60 |
| O=C(O)CCCCCCCNC(=O)c1ccccc1O [SALCAPROZIC ACID] | 0.68 | 125 |
| O=C(O)CCCCCCCCCCCNC(=O)c1ccccc1O | 2.32 | 44 |
| COc1ccccc1/C=C/CC(=O)NCCCCCCCCC(=O)O | 0.89 | 56 |
| O=C(O)CCCCCCCNC(=O)c1cccc(O)c1 | 0 | 23 |
| O=C(O)CCCNC(=O)c1ccccc1O | -0.41 | 25 |
| O=C(O)CCCCCCCNC(=O)c1ccc(F)cc1 | 0.23 | 31 |
| O=C(O)CCCCCCCNC(=O)c1cc2ccccc2oc1=O | 0.81 | 34 |
| COc1ccccc1C(=O)NCCCCCC(=O)O | -0.47 | 27 |
| O=C(O)CCCCCCNC(=O)C/C=C/c1ccccc1 | 0.36 | 39 |
| O=C(O)CCCCCNC(=O)c1ccccc1O | 0.04 | 24 |
| O=C(O)CCCCCCCNC(=O)C1CCCCC1 | 0.15 | 34 |
| O=C(O)CCCCCCCNC(=O)c1ccccc1 | 0.09 | 21 |
| O=C(O)CCCCCCCNC(=O)c1ccccc1C(=O)O | -1 | 23 |
| O=C(O)CCCCCCCNC(=O)c1ccc2ccccc2c1O | 2.1 | 31 |
| O=C(O)CCCCCCCNC(=O)c1cccc(I)c1 | 1.05 | 39 |
| O=C(O)CCCCCCCCNC(=O)C/C=C/c1ccccc1 | 0.69 | 140 |
| O=C(O)CCCCCCCNC(=O)c1ccc(O)cc1 | -0.04 | 27 |
| O=C(O)CCCCCCCNC(=O)c1cccs1 | 0.9 | 22 |
| O=C(O)CCCCCCCCCCCNC(=O)C/C=C/c1ccccc1 | 2.29 | 41 |
| O=C(O)CCCCCCCNC(=O)C/C=C/c1ccccc1 | 0.7 | 73 |

| SMILES | Log relative k' [2] | Mean peak APTT [1] |
| --- | --- | --- |
| O=C(O)CCCCCCCNC(=O)C1CCCN1 (stereo not given) | -0.28 | 25 |
| Nc1ccccc1C(=O)NCCCCCCCC(=O)O | 0.02 | 24 |
| O=C(O)CCCCCCCNC(=O)c1ccccc1OC(F)(F)F | -0.64 | 23 |
| COc1cc([N+](=O)[O-])ccc1C(=O)NCCCCCCCC(=O)O | -0.55 | 25 |
| O=C(O)CCCCCCCNC(=O)c1ccccn1 | -0.52 | 23 |
| O=C(O)CCCCCCCNC(=O)c1cccnc1O | 0.9 | 22 |
| O=C(O)CCCCCCCNC(=O)c1c(F)c(F)c(F)c(F)c1F | 0.41 | 22 |
| O=C(O)CCCCCCCNC(=O)c1cc(O)cc(O)c1 | -0.06 | 20 |
| O=C(O)CCCCCCCNC(=O)c1ccc(Cl)c([N+](=O)[O-])c1 | 0.94 | 34 |
| O=C(O)CCCCCCCNC(=O)Cc1ccccc1O | 0.12 | 21 |
| O=C(O)CCCCCCCNC(=O)c1ccccc1F | 0.11 | 25 |
| O=C(O)CCCCCCCCCCNC(=O)c1ccccc1O | 1.88 | 51 |
| O=C(O)CCCCCCCNC(=O)c1cccc(F)c1 | 0.29 | 35 |
| O=C(O)CCCCCCCCCCNC(=O)c1ccc2ccccc2c1O | > 2.5 | 26 |
| O=C(O)CCCCNC(=O)c1ccccc1O | -0.18 | 26 |
| O=C(O)CNC(=O)c1ccccc1O [SALICYLURIC ACID] | -0.68 | 28 |
| O=C(O)CCCCCCCNC(=O)c1ccc([N+](=O)[O-])cc1 | 0.44 | 33 |
| O=C(O)CCCCCCCNC(=O)c1ccccc1I | 0.35 | 22 |
| COc1ccccc1C(=O)NCCCCCCCC(=O)O | 0.33 | 26 |
| O=C(O)CCCCCCCNC(=O)c1ccccc1Br | 0.24 | 21 |
| O=C(O)CCCCCCCNC(=O)c1cccnc1Cl | -0.53 | 30 |
| O=C(O)CCNC(=O)c1ccccc1O | -0.63 | 22 |

Continued, in another order:

| Log relative k' [2] | SMILES | Mean peak APTT [1] |
| --- | --- | --- |
| 0.18 | O=C(O)CCCCCCCNC(=O)c1ccccc1Cl | 23 |
| 1.7 | O=C(O)CCCCCCCNC(=O)c1cc2ccccc2cc1O | 71 |
| 1.12 | O=C(O)CCCCCCCNC(=O)c1c(O)cccc1O | 42 |
| 0.46 | O=C(O)CCCCCCCNC(=O)c1cccc(O)c1O | – |
| 1.72 | O=C(O)CCCCCCCNC(=O)c1cc(I)ccc1O | 32 |
| 1.43 | O=C(O)CCCCCCCNC(=O)c1ccc(Cl)cc1O | 94 |
| 0.65 | O=C(O)CCCCCCCNC(=O)c1ccc(O)cc1O | 37 |
| 1.05 | Cc1ccc(C(=O)NCCCCCCCC(=O)O)c(O)c1 | 37 |
| 0.65 | O=C(O)CCCCCCCNC(=O)c1ccc(Cl)cc1 | 37 |
| 1.54 | O=C(O)CCCCCCCNC(=O)c1cc(Br)ccc1O | 111 |
| 0.37 | O=C(O)CCCCCCNC(=O)c1ccccc1O | 56 |
| 0.79 | COc1cc(Cl)ccc1C(=O)NCCCCCCCC(=O)O | 75 |
| 0.81 | O=C(O)CCCCCCCNC(=O)c1cc(Cl)ccc1O | 56 |
| 0.51 | O=C(O)CCCCCCCNC(=O)c1cc(O)ccc1O | 25 |
| 0.25 | O=C(O)CCCCCCCNC(=O)c1cc([N+](=O)[O-])ccc1Cl | 23 |
| 0.23 | O=C(O)CCCCCCCNC(=O)c1c(F)cccc1Cl | 23 |
| 1.03 | Cc1ccc(O)c(C(=O)NCCCCCCCC(=O)O)c1 | 56 |
| 0.92 | COc1ccc(C(=O)NCCCCCCCC(=O)O)c(O)c1 | 76 |
| 1.23 | Cc1cccc(C(=O)NCCCCCCCC(=O)O)c1O | 27 |
| 0.26 | O=C(O)CCCCCNC(=O)c1ccc(Cl)cc1O | 40 |
| 1.11 | O=C(O)CCCCCCCNC(=O)c1ccc([N+](=O)[O-])cc1O | 36 |
| 1.04 | O=C(O)CCCCCCCCNC(=O)c1ccccc1O | 163 |
| 1.43 | O=C(O)CCCCCCCCCNC(=O)c1ccccc1O | 153 |
